100 compounds from PubChem BioAssay AID1229 (Sanford-Burnham Center for Chemical Genomics, 2008) can be followed below.

In all, about 190,000 compounds went through this assay and about 10 (0.005%) were called active. The sample holds actives, similar compounds and a random draw of the others, so the mix is not that of the screen. Unmarked numbers belong to inactive results.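 The calls were made as follows: active = diaphorase activity raised at least twofold by the compound at 20 µM; inactive = activation factor below 2.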

This assay is described as follows: compounds boosting diaphorase resazurin reduction – biochemical, uHTS, resorufin fluorescence, counter-screen for diaphorase-coupled primary assays, primary screen (AID 1229). The settings on record: Diaphorase/resazurin coupled assay, 16 min, at 20 µM, active compounds read high, 1 = vehicle wells, 0 = NADH-free wells. The essentials: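 Material: purified diaphorase enzyme from Clostridium kluyveri / Medium: HEPES pH 7.4 buffer with MgCl2 and Tween 20 / Schedule: enzyme reaction of 16 min at room temperature / Measured by: resorufin fluorescence, excitation 544 nm, emission 590 nm / Evaluation: rise in resorufin formation, marking diaphorase activation or chemical reduction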
As for `CCCCn1nc(C(=O)Nc2ccc(S(=O)(=O)Nc3ncccn3)cc2)c2ccccc2c1=O`, the activation factor was 0.9.

On to `CCn1c(SCC(=O)Nc2ccc(C)cc2)nc2nc3c(cc2c1=O)CCCC3`, for which the activation factor is 0.9.

`O=c1[nH]c2cccnc2n(CCNc2ncc(C(F)(F)F)cc2Cl)c1=O`: the activation factor is 0.8.

For `CCN(CC)CCNC(=O)c1sc2ncn(CC(=O)Nc3ccc(C)c(Cl)c3)c(=O)c2c1C`, the activation factor was 0.9.

As to `CCCN(CC(=O)Nc1ccc(OC)c(OC)c1)CC(=O)Nc1ccc(F)c(F)c1F`, the activation factor was 0.9.

With `Cc1ccccc1C(CC(=O)c1cccs1)C(C#N)C#N` (stereo not given), the activation factor was 0.9.

Consider `CCOC(=O)C(C)Sc1nnc(CSc2nc3nc(C)cc(C)n3n2)o1` (stereo not given), for which the activation factor was 1.

In the case of `COc1ccc(OC)c(S(=O)(=O)NCCC(C)C)c1`, the activation factor is 1.1.

`CCCOc1ccc(NC(=O)CC2C(=O)N(C)C(=S)N2Cc2ccc3c(c2)OCO3)cc1` (stereo not given): the activation factor was 0.8.

Take `Cn1c(SCC(=O)Nc2ccc(Br)cc2F)nnc1-c1ccco1`: the activation factor is 0.9.

Consider `CC(=O)N(CN1C(=O)C2C3C=CC(C3)C2C1=O)c1cccc(Cl)c1` (stereo not given), for which the activation factor is 1.1.

For the compound `COc1ccc(C)cc1NC(=S)Nc1ccccc1SC`, the activation factor was 1.

As to `CC(C)Oc1c(Br)cc(Br)cc1/C=N/NC(N)=S`, the activation factor is 1.

On to `O=C(Nc1ccccc1Cc1ccccc1)c1ccc2c(c1)SC1=NS(=O)(=O)CCN12`, for which the activation factor is 0.9.

In the case of `C=CCn1c(COc2ccc(F)cc2)nnc1SCC(=O)Nc1cccc(S(N)(=O)=O)c1`, the activation factor is 1.1.

As for `CC(C)(C)CC(C)(C)NCC(O)COCCOc1ccc(Br)cc1` (stereo not given), the activation factor was 0.9.

Turning to `C=C(C)c1cccc(C(C)(C)NC(=O)NC2CCCC2)c1`, the activation factor is 0.9.

As to `C/C(=N\NS(=O)(=O)c1ccc(Cl)cc1)c1ccc(NC(=O)c2ccco2)cc1`, the activation factor is 0.8.

Turning to `O=C(CCC(=O)NNc1nc2ccccc2c2nc(-c3ccccc3)nn12)NCCCN1CCCC1=O`, the activation factor is 0.8.

As for `Cc1cc(NS(=O)(=O)c2ccc(NC(=O)c3cccc(OC(F)F)c3)cc2)nc(C)n1`, the activation factor is 1.

On to `CN(Cc1ccc2nsnc2c1)Cc1nc(Cc2cccc(F)c2)no1`, for which the activation factor is 0.8.

Turning to `O=C1/C(=C/c2cccs2)CCC1C1CCCC1` (stereo not given), the activation factor was 0.9.

Consider `Cc1ccc(NC(=O)Nc2ccccc2)c(Br)c1`, for which the activation factor is 0.9.

Take `Cc1cccc(NC(=O)Nc2ccc3c(c2)OCO3)n1`: the activation factor is 0.8.

For `Cc1ccc(NC(=O)NNC(=O)c2sccc2-n2cccc2)cc1`, the activation factor was 1.

Turning to `COCCN1C(=O)N[C@@H](c2ccccc2)C(C(=O)OC)=C1C`, the activation factor is 1.

As to `Cc1ccc(NC2=C(Cl)C(=O)OC2OC(=O)c2ccccc2C)cc1` (stereo not given), the activation factor is 0.9.

Consider `NC1=NN(c2cccc(C(=O)O)c2)C(=O)C1`, for which the activation factor was 0.9.

In the case of `CCCCn1c(N)c(N2CCOCC2)c(=O)n(CC(=O)NCCc2ccccc2)c1=O`, the activation factor was 1.

`O=C(NCc1ccccc1)C1=C[C@@H](c2ccc(C(F)(F)F)cc2)C[C@@H](OCc2ccc(CO)cc2)O1`: the activation factor was 0.6.

`CNC(=S)NNC(=O)c1cccn(Cc2ccccc2)c1=O`: the activation factor was 1.

Turning to `O=C(c1ccc2c(c1)N(Cc1ccc(F)cc1)C(=O)c1ccccc1S2(=O)=O)N1CCN(c2ccccn2)CC1`, the activation factor was 0.8.

With `Cc1cc(Cl)ccc1C(=O)C1CCCN(C(=O)CCN2CCCO2)C1` (stereo not given), the activation factor was 1.

As to `O=C(/C=C/c1ccc2c(c1)OCO2)NCc1cn2cc(Cl)ccc2n1`, the activation factor is 1.1.

With `CCOc1ccc(C(C)=O)cc1COC(=O)c1cnc(Cl)c(Cl)c1`, the activation factor was 0.8.

Consider `O=C1c2ccccc2C(=O)N1CCC(O)C[N+](=O)[O-]` (stereo not given), for which the activation factor is 1.

Regarding `Cn1cnnc1Sc1ccc(CN2CCN(C3CCCC3)C(CCO)C2)o1` (stereo not given), the activation factor is 1.

Regarding `COc1ccc(N2CCN(C(=O)/C(C#N)=C/c3ccccc3)CC2)cc1`, the activation factor was 1.

For the compound `S=C(Cc1ccc(Cl)cc1)N1CCOCC1`, the activation factor was 1.

Take `COc1ccc(CN2CCN(Cc3cn(C)nc3-c3ccccc3)CC2CCO)c(C)c1C` (stereo not given): the activation factor is 1.

Consider `Cc1cc(C(=O)NNC(=S)NC(C)c2ccccc2)cs1` (stereo not given), for which the activation factor was 1.

On to `O=C(NC1CCCC1)C(NS(=O)(=O)c1ccc(Br)s1)c1ccccc1` (stereo not given), for which the activation factor was 0.9.

For `CN1C(=O)/C(=C/c2ccc(C(=O)NC3CCCC3)cc2)Oc2ccccc21`, the activation factor is 1.

In the case of `CC(C)CNC(=O)/C=C/C(=O)O`, the activation factor is 1.

`CCn1c(COc2c(C)cccc2C)nnc1SCc1nc2ccccc2c(=O)[nH]1`: the activation factor was 0.7.

Regarding `Cc1cccc2cc3c(N)c(C(=O)N4CCCc5ccccc54)sc3nc12`, the activation factor was 0.8.

As to `CCOC(=O)C/C(C)=N\Nc1ccc([N+](=O)[O-])cc1[N+](=O)[O-]`, the activation factor is 0.9.

For the compound `COc1ccc(C(=O)O/N=C(\N)Cc2ccc(Cl)cc2Cl)cc1OC`, the activation factor is 1.

Consider `Cc1ccc(S(=O)(=O)N(CC(=O)NN=C2CCN(C)CC2)c2ccc(F)cc2)cc1`, for which the activation factor is 0.9.

Take `CC(C)(C)OC(=O)N/N=C/c1cn(-c2ccccc2)nc1-c1cccnc1`: the activation factor was 1.

For the compound `CCC1S/C(=N/N=C/c2ccco2)NC1=O` (stereo not given), the activation factor is 0.9.

For the compound `CCOc1ccc(Oc2nc(C)cc(OC)n2)nn1`, the activation factor was 0.9.

As to `CCCNCc1cc(OCC)c(OCC(=O)Nc2ccccc2)cc1Br`, the activation factor was 0.9.

Consider `COc1ccc(CCNC(=O)CSc2nc3[nH]ncc3c(=O)n2-c2cccc(C(F)(F)F)c2)cc1OC`, for which the activation factor was 0.9.

Take `CC(C)CCN1CCN(Cc2ccc(C(F)(F)F)cc2)CC1CCO` (stereo not given): the activation factor was 1.

For the compound `O=C(CNC(=O)c1ccccc1)NCC(=O)OCC(=O)c1ccccc1`, the activation factor is 1.1.

As for `O=S(=O)(NC1CC1)c1ccc2c3c(cccc13)CC2`, the activation factor was 1.

For `CC(=O)C1=C(O)C(=O)N(c2cccnc2)C1c1ccc([N+](=O)[O-])cc1` (stereo not given), the activation factor was 0.9.

For the compound `COc1ccc(C)cc1Nc1nc(-c2c(C)[nH]c3ccccc23)cs1`, the activation factor is 0.9.

Regarding `COc1ccc(Br)cc1/C=N/Nc1ccc(Cl)c(C(=O)O)c1`, the activation factor was 0.9.

Turning to `CO/N=C(\N)c1ccc([N+](=O)[O-])cc1`, the activation factor was 0.9.

Regarding `O=C(C1CC1)N1N=C2CCCCC2C1(O)C(F)(F)F` (stereo not given), the activation factor was 0.9.

As to `O=C(COc1cccc(F)c1)Oc1ccc(C(=O)c2ccccc2)cc1`, the activation factor is 0.9.

Consider `Fc1cc(Br)ccc1NC(=S)Nc1cccnc1`, for which the activation factor was 1.

As to `Cc1cc2c(C)nc(N/N=C/c3ccccc3)nc2o1`, the activation factor was 0.9.

Regarding `O=C(NC1CCCC1)C(c1ccc(N2CCOCC2)cc1)N(C(=O)c1ccco1)c1ccccc1F` (stereo not given), the activation factor was 0.9.

`O=C(NC(=S)Nc1ccc(S(=O)(=O)Nc2ncccn2)cc1)c1cccc(Br)c1`: the activation factor was 0.9.

With `CSc1cc(C)[nH]c(=O)n1`, the activation factor is 0.9.

As to `Cc1ccc(NC(=O)OCCNC(=O)c2ccncc2)cc1`, the activation factor was 1.

With `CC(C)(C)NC(=O)C(=O)NCc1ccncc1`, the activation factor is 0.9.

As to `Cc1ccc(NC(=S)N(CCCN2CCCC2)Cc2cccn2Cc2ccc(Cl)cc2)cc1`, the activation factor was 1.

Take `Cc1ccc(C(=O)OC(C)CN2CCOCC2)cc1` (stereo not given): the activation factor was 1.

As for `CCCn1c(=O)c2c(C(F)(F)F)cc(-c3cccs3)nc2n(CCC)c1=O`, the activation factor was 1.

Regarding `C[n+]1ccc(/C=C/c2c[nH]c3ccccc23)cc1`, the activation factor was 1.

Consider `C=CCNCCCCOc1ccccc1`, for which the activation factor was 1.1.

For `Cc1ccc(S(=O)(=O)Cc2cc(-c3ccc(Cl)cc3)no2)cc1`, the activation factor is 0.8.

Turning to `COc1ccccc1C(=O)Nc1ccc(OCc2nnc3c4ccccc4c(C)nn23)cc1`, the activation factor is 0.8.

Consider `O=C(CSc1ccc(-c2ccccc2)nn1)NCC1CCCO1` (stereo not given), for which the activation factor was 1.1.

In the case of `COc1ccc(/C=C(\C#N)C(=O)NCCCn2ccnc2)cc1`, the activation factor was 1.

For `O=C(CCc1n[nH]c(=O)[nH]c1=O)N/N=C/c1ccc(Br)o1`, the activation factor was 1.

Turning to `O=c1cc(CO)oc(C(Nc2cccc(C(F)(F)F)c2)c2ccccn2)c1O` (stereo not given), the activation factor is 0.7.

Consider `CC(C(=O)O)n1cnc2sc3c(c2c1=O)CCCC3` (stereo not given), for which the activation factor was 0.9.

In the case of `CC(=O)Nc1ccc(S(=O)(=O)Nc2ccc(-c3ccc4nnc(C)n4n3)cc2)cc1`, the activation factor was 1.1.

On to `CNC(=O)COc1ccc(S(=O)(=O)Nc2ccccc2)cc1`, for which the activation factor was 0.8.

As to `O=C(O)c1cccc(NC(=O)c2cc(-c3cccc(Cl)c3)nc3ccccc23)c1`, the activation factor is 0.8.

Consider `COc1cc(C(=S)NCc2ccccc2)cc(Br)c1O`, for which the activation factor was 1.

With `O=C(NNC(=S)Nc1ccccc1)c1cccc(S(=O)(=O)N2CCOCC2)c1`, the activation factor is 0.9.

As to `CC(=O)Nc1ccc(S(=O)(=O)Nc2nccc(/C=C/c3ccccc3F)n2)cc1`, the activation factor is 0.8.

Consider `O=C(NCCCn1ccnc1)c1cc(-c2ccccc2)on1`, for which the activation factor was 1.

In the case of `O=C(C1=C[C@H](c2coc3ccccc3c2=O)C[C@H](OCc2ccc(CO)cc2)O1)N1CCOCC1`, the activation factor was 0.8.

In the case of `CNc1[nH]ncc1[N+](=O)[O-]`, the activation factor is 1.

Take `CCN(CC)CCNCc1ccc(OCc2ccc(Cl)nc2)c(OC)c1`: the activation factor is 1.1.

As for `CN1CCNC(=O)C1CC(=O)N1CC=C(c2ccc(F)cc2)CC1` (stereo not given), the activation factor was 0.9.

For `CN1C=CC=C/C1=C1\SC(=S)N(Cc2ccccc2)C1=O`, the activation factor was 1.

In the case of `CCOC(=O)CSc1nc(C)cc2c1C(=O)OC2`, the activation factor was 1.

Take `Cc1cccc(C)c1NC(=O)CNC(=O)Cc1ccc(Br)cc1`: the activation factor was 0.9.

On to `COC(=O)CC1=NN(c2ccccc2)C(=O)C1`, for which the activation factor was 1.1.

In the case of `O=C(Nc1ccc(Cl)cn1)c1ccc2c(c1)OCCO2`, the activation factor is 1.

For `CC1=C[C@H]2Cc3cc(C)cc(C)c3S(=O)(=O)[C@@H]2C=C1`, the activation factor is 0.9.

For `COc1cc2[nH]c(=S)n(Cc3ccc(F)cc3)c(=O)c2cc1OC`, the activation factor was 0.9.
